Tested on: Aorta
Experiment: Vasorelaxant activity in potassium depolarized guinea pig aortic strip assessed as inhibition of calcium-induced contraction at 100 uM
Assay type: functional
Conditions: Cavia porcellus

SMILES	inhibition at 100 µM
Cc1cc(C)c(NCC[C@@H]2CCCN3CCCC[C@H]23)c(C)c1	37%
Cc1cccc(C)c1OC[C@@H]1CCCN2CCCC[C@H]12	26%
COc1cc(N)c(Cl)cc1C(=O)NC[C@@H]1CCCN2CCCC[C@H]12	6%
CCN(CC)CCNC(=O)c1ccc(N)cc1 [PROCAINAMIDE]	2%

Tested on: not listed separately
Experiment: Antiarrhythmic activity in sinusoidal alternating current-induced guinea pig left atrium assessed as increase in current strength at which extra beats occur at 50 uM measured every 30 mins
Assay type: functional, Cavia porcellus, Cardiac atrium
Conditions: not given
In short: (§1)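 Isolated guinea pig left atria, electrically driven at 1 Hz, were exposed to sinusoidal alternating current to induce arrhythmia. The read-out was the rise in the ac-arrhythmia threshold over concentrations up to 100 μM.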

SMILES	Activity
COc1cc(N)c(Cl)cc1C(=O)NC[C@@H]1CCCN2CCCC[C@H]12	113%

Tested on: not listed separately
Experiment: Antiarrhythmic activity in sinusoidal alternating current-induced guinea pig left atrium assessed as increase in current strength at which extra beats occur measured every 30 mins
Assay type: functional, tissue-based
Conditions: Cavia porcellus, Cardiac atrium, 0.5 h
In short: as §1

SMILES	EC50
Cc1cc(C)c(NCC[C@@H]2CCCN3CCCC[C@H]23)c(C)c1	8.15 µM
COc1cc(N)c(Cl)cc1C(=O)NC[C@@H]1CCCN2CCCC[C@H]12	6.73 µM

Tested on: not listed separately
Experiment: Negative inotropic activity against potassium-induced contraction in guinea pig left atrium assessed as decrease in developed tension at 10 uM relative to control
Assay type: functional, Cavia porcellus, Cardiac atrium
Design: scale not given: the % may be the effect or the level left
Conditions: not given

SMILES	Activity
Cc1cc(C)c(NCC[C@@H]2CCCN3CCCC[C@H]23)c(C)c1	89%

Tested on: not listed separately
Experiment: Negative inotropic activity against potassium-induced contraction in guinea pig left atrium assessed as decrease in developed tension
Assay type: functional, tissue-based
Conditions: Cavia porcellus, Cardiac atrium

SMILES	EC50
Cc1cc(C)c(NCC[C@@H]2CCCN3CCCC[C@H]23)c(C)c1	0.034 µM
COc1cc(N)c(Cl)cc1C(=O)NC[C@@H]1CCCN2CCCC[C@H]12	0.35 µM

Tested on: not listed separately
Experiment: Negative chronotropic activity against potassium-induced contraction in guinea pig left atrium assessed as decrease atrial rate at 50 uM relative to control
Assay type: functional, Cavia porcellus, Cardiac atrium
Design: scale not given: the % may be the effect or the level left
Conditions: not given

SMILES	Activity
Cc1cc(C)c(NCC[C@@H]2CCCN3CCCC[C@H]23)c(C)c1	44%
COc1cc(N)c(Cl)cc1C(=O)NC[C@@H]1CCCN2CCCC[C@H]12	22%

Tested on: not listed separately
Experiment: Negative inotropic activity against potassium-induced contraction in guinea pig left atrium assessed as decrease in developed tension at 50 uM relative to control
Assay type: functional, Cavia porcellus, Cardiac atrium
Design: scale not given: the % may be the effect or the level left
Conditions: not given

SMILES	Activity
COc1cc(N)c(Cl)cc1C(=O)NC[C@@H]1CCCN2CCCC[C@H]12	95%

Tested on: not listed separately
Experiment: Antiarrhythmic activity in sinusoidal alternating current-induced guinea pig left atrium assessed as increase in current strength at which extra beats occur at 10 uM measured every 30 mins
Assay type: functional, Cavia porcellus, Cardiac atrium
Conditions: not given
In short: as §1

SMILES	Activity
Cc1cc(C)c(NCC[C@@H]2CCCN3CCCC[C@H]23)c(C)c1	63%

Reference: ChEMBL document CHEMBL1177711, “Novel quinolizidinyl derivatives as antiarrhythmic agents: 2. Further investigation” (J Med Chem, 2010)
